bCat nuc transl: modulators of beta-catenin nuclear translocation. nuclear translocation activity, % at 5 µM. 0.3% of 190,000 active. HeLa beta-catenin nuclear translocation, immunofluorescence imaging;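 active = nuclear translocation activity above 50% at 5 µM, with a well cell count of 50 or more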;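 note: per-cell ratio of nuclear to cytoplasmic median beta-catenin stain intensity; plate controls were DMSO negative control for no effect and GSK-3 inhibitor IX positive control for full effect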
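System: HeLa cells, endogenous beta-catenin; compound dosing: 5 µM primary single dose, 0.1% DMSO, 0.02–20 µM confirmation series; incubation: 24 h compound exposure at 37°C, 5% CO2; signal: beta-catenin immunofluorescence imaging with DAPI; evaluation: % activation, nuclear-to-cytoplasmic median beta-catenin signal ratio per cell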
HMGR II inh: E. faecalis class II HMG-CoA reductase inhibition | purified E. faecalis HMGR, NADPH absorbance 340 nm kinetic | inhibition, % at 10 µM | 0.41% of 190,000 active | AID 1066;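 active = inhibition above a set limit, the median over all tested compounds plus 3 SD, cut at about 9.5% in these data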;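 note: enzyme runs in reverse so mevalonate oxidation gives rising NADPH absorbance; 0% = complete reaction with DMSO and 100% = background rate lacking mevalonate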
RAM network inh: yeast RAM network inhibition | 1.8% of 190,000 active | AID 868 | inhibition, % at 50 µM | S. cerevisiae dse1pr::URA3 reporter, 5-FOA growth OD615, 2 d; analog-sensitive cbk1-as2 kinase mutant strain;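 active = inhibition above a set limit, 3 SD over mean compound inhibition, cut at about 8.4% in these data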;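 note: 0% = DMSO-only wells with no growth and 100% = 10 µM 1-NA-PP1 full growth; inhibition rescues growth on 5-FOA so higher OD means more RAM inhibition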
MT stabilizer: stabilizes microtubules in HeLa cells; HeLa tubulin immunostaining HCS, 24 h; share of cells brighter than vehicle mean+2SD; % tubulin-high responders, % at 10 µM; 0.83% of 200,000 active;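 active = plate Z-score above 3 for both tubulin-high and condensed-nucleus cell shares, with cell loss under 80%, at 10 µM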;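 note: anti alpha tubulin signal scored within the nucleus-defined area of each cell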
Yeast lifespan up: extends the lifespan of yeast | S. cerevisiae growth with nicotinamide, OD615; deaD strain in restrictive glucose medium | inhibition of the nicotinamide effect, % at 10 µM | 0.68% of 130,000 active | AID 775;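 active = inhibition above a set limit, placed 3 SD over the median of all compounds, cut at about 26% in these data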;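 note: 0% = nicotinamide-treated wells and 100% = cells grown without nicotinamide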
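Assay system: engineered S. cerevisiae DeaD replicative-lifespan strain, galactose-grown log-phase cells; medium: restrictive CSMM-D dextrose medium; also added: nicotinamide, 1.5 mM, co-present with compound; schedule: 48 h compound exposure at 30 °C, humidified; detection: absorbance at 615 nm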
Yeast growth inh: chemicals that inhibit yeast BB579 growth in restrictive medium (lifespan-shortening candidates); S. cerevisiae BB579 growth, OD615, 48 h; AID 804; inhibition, % at 10 µM; 0.51% of 140,000 active;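 active = inhibition above a set limit, 3 SD over the mean compound inhibition, cut at about 44% in these data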
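Test system: Saccharomyces cerevisiae DeaD strain BB579, replicative lifespan model yeast | Buffer or medium: Restrictive CSMM-D medium | Doses: One dose, 10 µM compound with 0.25% DMSO | Incubation: 48 h exposure, 30 °C | Detection: Culture absorbance at 615 nm | Control set: Amphotericin B at 10 µg/mL as positive control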
* hit, by the source's call; . = no result shown. Sampled rows, rich in hits. Any-hit rate of the full collection: about 3.5%.

SMILES | bCat nuc transl | HMGR II inh | RAM network inh | MT stabilizer | Yeast lifespan up | Yeast growth inh
Cc1ccccc1NC(=O)CSc1nc2cc3c(cc2cc1C)CCC3 | . | 1 | 6 | 36* | -10 | -64
CCCCn1c(N)c(N(CC(C)C)C(=O)CCCSc2nncs2)c(=O)[nH]c1=O | -2 | -7 | 0 | 3 | . | .
O=S(=O)(Cc1ccccc1)NCc1cccnc1 | 0 | -2 | 0 | 6 | -18 | 45*
NC(=O)c1nsc(C(=O)N(CCc2ccccc2)C(C(=O)NC2CCCC2)c2ccco2)c1N (stereo not drawn) | -2 | -6 | 8.7* | 4 | -10 | -54
Cc1ccc(C)c(S(=O)(=O)N/N=C/c2ccc(N3CCOCC3)cc2)c1 | -2 | . | . | . | . | .
CCC(=O)NCCSc1c[nH]c2ccccc12 | 5 | 4 | 2 | 2 | -6 | -22
COc1ccc(S(=O)(=O)Nc2cc([N+](=O)[O-])ccc2OC)cc1 | 7 | -1 | 1 | 28* | 5 | -38
CC(C)c1ccc(NC(=S)NNC(=O)c2cccs2)cc1 | 0 | -3 | 0 | 2 | . | .
Cc1cc(Cl)ccc1OCC(=O)OCC(=O)Nc1ccc(F)c([N+](=O)[O-])c1 | . | -2 | 9.2* | 2 | -5 | -21
CC(C)(C)NC(=S)N/N=C/c1c(Cl)cccc1Cl | 3 | . | . | . | . | .
Cc1cccc(-n2c(CNC(=O)c3cccc([N+](=O)[O-])c3C)n[nH]c2=S)c1 | -1 | 0 | 1 | 14* | . | .
Cc1nn(CCO)c(N)c1C1(O)C(=O)Nc2c(Cl)cc(Cl)cc21 (stereo not drawn) | -3 | -1 | 2 | 2 | . | .
COc1c(C(=O)NNC(=O)c2ccccc2Cl)csc1Br | 0 | . | . | . | . | .
CN(Cc1ccccc1)C(=O)COC(=O)CCNC(=O)c1ccccc1Cl | 0 | -1 | 1 | 5 | . | .
COc1cc2c(cc1NC(=O)c1cccc(F)c1)CCCC2 | -2 | -6 | 3 | 3 | -6 | -7
COC(=O)c1ccc(COC(=O)c2ccccn2)cc1 | -4 | -2 | -1 | 4 | -2 | -11
Cc1cccc(Cc2c(C)nc3nc(SCC(=O)NCc4ccco4)nn3c2C)c1 | 1 | 1 | 1 | 20* | -6 | -38
Cc1ccc(C=Nc2ccccc2C(N)=O)cc1 | . | 0 | -1 | 31* | -14 | -11
C/C(=N/NC(=O)CN1CCN(S(=O)(=O)c2ccc(C)cc2)CC1)c1ccco1 | -3 | . | . | . | . | .
Nc1ncnc2c1C1(CCCCC1)Cc1ccccc1-2 | 0 | -3 | 1 | 4 | 7 | -66
COc1cc(C2=NOC(C(=O)NCc3ccco3)C2)cc(OC)c1OC (stereo not drawn) | 60* | -7 | 1 | 23* | -20 | -30
Cc1noc(C)c1CS(=O)(=O)c1ccc(Br)cc1 | -1 | -2 | 1 | 2 | 56* | 1
O=c1cc(/N=C/c2coc3c(ccc4ccccc43)c2=O)[nH]c(=S)[nH]1 | -1 | -6 | 11* | 1 | 4 | -36
CN(C)N1C(N)=C(C#N)C(c2cccc3ccccc23)C2=C1CC(c1ccccc1)CC2=O (stereo not drawn) | 12 | -3 | 6 | 12* | -1 | -26
O=C(O)C1Nc2c(O)cc(Cl)c([N+](=O)[O-])c2C2C=CCC12 (stereo not drawn) | 0 | 13* | 6 | 2 | . | .
SMILES | bCat nuc transl | HMGR II inh | RAM network inh | MT stabilizer | Yeast lifespan up | Yeast growth inh
COc1ccc(Cc2noc(-c3ccccc3)n2)cc1OC | -1 | 15* | 3 | 2 | . | .
CS(=O)(=O)N1CCc2cc(C(=O)N3CCCCC3)ccc21 | . | -1 | 0 | 3 | -5 | -10
C/C(N)=C(/C#N)C(=O)CSc1nc2scc(-c3ccccc3)c2c(=O)n1C | -3 | -2 | 9.6* | 2 | . | .
CC1CN(Cc2cnc(Cl)s2)CC(C)O1 (stereo not drawn) | 0 | 23* | -1 | 3 | . | .
Cc1cccc(-n2c(O)c(C=NC3CCS(=O)(=O)C3)c3ccccc3c2=O)c1C (stereo not drawn) | -1 | . | . | . | . | .
O=C(N/N=C/c1ccccc1)c1n[nH]c2c1CCCC2 | 0 | -9 | 1 | 4 | . | .
CC(C)(C)N(Cc1ccccc1)C(=O)CSc1nnc(CNc2ccc(F)cc2)o1 | 1 | -9 | 8.6* | 2 | -3 | -28
O=c1c2c(-c3ccccc3)csc2ncn1/N=C/c1cccc([N+](=O)[O-])c1O | 0 | -4 | -1 | 4 | . | .
O=C1NCCc2c1[nH]c1ccc([N+](=O)[O-])cc21 | 2 | -9 | 1 | 3 | . | .
COc1ccc(NC(=O)c2csc(Cc3ccc(Cl)cc3)n2)cc1 | -2 | 3 | 11* | 2 | . | .
CCOc1ccccc1NC(=O)C(OC(=O)c1ccccc1O)c1ccccc1 (stereo not drawn) | -2 | -2 | 8.9* | 4 | 1 | -49
Cc1c(NC2(C#N)CCCC2)c(=O)n(-c2ccccc2)n1C | 1 | 2 | 1 | 3 | . | .
Cc1ccc(Oc2nc3ccccc3n3c(C)nnc23)c(C)c1 | 0 | 1 | 0 | 2 | 74* | -76
CC(C)(C)c1nc2ccccc2c2nnc(SCC(=O)Nc3nccs3)n12 | 40 | 3 | 5 | 42* | 1 | -21
Cc1ccc(-n2ncc3c(=O)[nH]c(SCC(=O)N4CCN(c5ccccc5)CC4)nc32)cc1 | -1 | 2 | 7 | 2 | . | -48
CCCCCC/C(=N/O)c1ccccn1 | 4 | -2 | -2 | 2 | -19 | 100*
COCCCNC(=O)c1c(N)n(-c2ccc(S(N)(=O)=O)cc2)c2nc3ccccc3nc12 | 3 | -2 | 7 | 4 | -8 | -35
COc1ccc(-c2nnc3sc(CN4C(=O)c5ccccc5C4=O)nn23)cc1 | 1 | . | . | . | . | .
Cc1ccc(S(=O)(=O)N2CCCCC2)cc1NC(=O)COC(=O)Cc1cccc(C(F)(F)F)c1 | 0 | -3 | 9.2* | 3 | 8 | -47
Cc1ccc(S(=O)(=O)N[C@@H](Cc2ccccc2)C(=O)CCl)cc1 | 0 | -6 | -1 | 4 | 49* | -35
CCOC(=O)c1c(NC(=O)CSc2nnnn2CC)sc(C)c1C | -4 | -1 | 8.9* | 3 | -2 | -44
CC(C)CNC(=O)Cn1c(=O)c2c(ncn2CC(C)C)n(Cc2ccccc2)c1=O | 0 | 0 | 3 | 4 | . | .
O=C(O)CC(NC(=O)C1c2ccccc2Oc2ccccc21)c1ccc(OC2CCCC2)cc1 (stereo not drawn) | -1 | -4 | 1 | 2 | . | .
COc1ccccc1-n1c(CNC(=O)c2cccc([N+](=O)[O-])c2C)n[nH]c1=S | . | -2 | -1 | 4 | . | .
COc1ccc(C2c3c(ccc4ccccc34)Oc3ncn4nc(-c5ccco5)nc4c32)cc1 (stereo not drawn) | -1 | 3 | 7 | 2 | 12 | -31

From PubChem
